Laboratory results reported in paper PMC5822492 (Pharmacognosy Magazine, 2018).
Values after ≈ are worked out from the molar mass of the structure shown.

Key:
HUVECs tube formation = experiment: Endothelial cell tube formation assay; format: cell-based, human
Outline: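 HUVECs grown in ECM-2 were trypsinized and resuspended in basal medium with 0.1% BSA. 5 × 10^4 cells were seeded onto tube-formation matrix plates with test compound or suramin as positive control, for 4–6 h at 37°C, 5% CO2. After HBSS washes, tube junctions were counted at ×4 and expressed as percentage inhibition.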

HepG2 cells migration = experiment: Cell migration; format: cell-based, human; conditions: HepG2, 6.25, 12.5, 25 μg/mL, up to 96 h; untreated closed after 96 h
Outline: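 Confluent HepG2 monolayers were scratched and exposed to 6.25, 12.5 or 25 µg/mL test compound, with images taken at 0, 12, 24, 30, 48, 54, 72, 78 and 96 h. Gap distances were measured by inverted microscopy (×20), using ten fields per treatment and at least 10 readings per field. Cell-free area gave percentage wound closure.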

[1] = test system: microvessel outgrowth from rat aortic rings; experiment: Ex vivo rat aortic ring assay; conditions: 12.5 μg/mL, day 5, not significantly different from suramin
Outline: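 Thoracic aortas from 10–12-week male Sprague Dawley rats were rinsed in HBSS with 2.5 µg/mL amphotericin B, cleaned and cut into 1 mm rings. Rings were embedded in fibrinogen (3 mg/mL)/thrombin gel in serum-free M199 with aprotinin, then fed M199 with 20% HIFCS and additives at 37°C, 5% CO2. Test compound ran 1.56–12.5 µg/mL, suramin positive, 1% DMSO negative. Day-5 sprouting area was measured (×4) in three experiments, six replicates each, as mean ± SD.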

WRL68 cells = experiment: MTT cell proliferation inhibition, WRL68; format: cell-based; conditions: Homo sapiens, WRL68, 72 h, read-out: IC50±SD
Outline: (§1)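 HepG2 (passage 4–7), HUVEC and WRL68 cells (1 × 10^4) were exposed to test compound for 72 h, with 1% DMSO as negative control. Then 20 µL MTT (5 mg/mL in PBS) was added for 5 h at 37°C, 5% CO2. Absorbance was read at 570 nm against 630 nm reference, and viability expressed as percent of untreated cells. Triplicates were run and the experiment repeated three times.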

[2] = test system: angiogenesis-related proteins of HepG2 cells; experiment: Human cytokine; format: cell-based; conditions: HepG2, 6.25 μg/mL, cytokine array
Outline: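 HepG2 cells were exposed to 6.25 µg/mL test compound. Samples with a biotinylated detection-antibody cocktail were bound to a membrane antibody array of angiogenesis proteins carrying duplicate spots. Detection used streptavidin-HRP chemiluminescence on X-ray film with densitometry. Values are fold change versus untreated cultures.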

HepG2 cells = experiment: MTT cell proliferation inhibition, HepG2; format: cell-based; conditions: Homo sapiens, HepG2, 72 h, read-out: IC50±SD
Outline: as §1

[3] = test system: chick chorioallantoic membrane neovascularization; experiment: Chorioallantoic membrane; format: in vivo, chicken; conditions: 24 h, 6.25 and 12.5 μg/mL (Figure 3 legend)
Outline: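 On fertilized eggs incubated from day 5 at 37°C in constant humidity, 5 mL albumin was aspirated and the eggs laid horizontally to detach the CAM. Test compound in 1.2% agarose disks went onto the CAM through a shell window, with agarose-only disks as negative control. The window was taped and eggs incubated 24 h. Vessels were counted from dissecting-microscope photographs as mean count per CAM.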

[4] = test system: human umbilical vein endothelial cells (HUVEC); experiment: MTT cell proliferation inhibition, HUVEC; format: cell-based; conditions: 72 h
Outline: as §1

[5] = test system: VEGF, MMP-9 and NF-κB expression in HepG2 cells; experiment: Western blot analysis of VEGF, MMP-9 and NF-κB; format: cell-based, human; conditions: 6.25 μg/mL, P < 0.05
[6] = Homo sapiens, HUVEC, read-out: inhibition of endothelial tube formation

Compound | inhibition at 100 µg/mL (HUVECs tube formation; [6]) | scratch wound closure (HepG2 cells migration) | inhibition of neovascularization [1] | IC50 (WRL68 cells) | effect on endothelial tube network (HUVECs tube formation; HUVECs, 3.125 μg/mL) | inhibition at 12.5 µg/mL (HUVECs tube formation; [6]) | MMP expression [2] | VEGF expression [2] | angiogenin expression [2] | angiopoietin expression [2] | endostatin expression [2] | thrombospondin expression [2] | IC50 (HepG2 cells) | effect on CAM vasculature [3] | IC50 ([4]; Homo sapiens, read-out: IC50±SD, HUVEC, MTT, 72 h) | IC50±SD ([4]; MTT) | Matrix metalloproteinase-9 (MMP-9) expression [5] | NF-κB expression [5] | VEGF expression [5]
Cc1ccc(C(=O)Nc2ccc(S(=O)(=O)O)c3cc(S(=O)(=O)O)cc(S(=O)(=O)O)c23)cc1NC(=O)c1cccc(NC(=O)Nc2cccc(C(=O)Nc3cc(C(=O)Nc4ccc(S(=O)(=O)O)c5cc(S(=O)(=O)O)cc(S(=O)(=O)O)c45)ccc3C)c2)c1 [Suramin, reference compound] | 96% | – | – | – | – | – | – | – | – | – | – | – | – | – | – | – | – | – | –
C/C1=C\CC(C)(C)/C=C/C(=O)/C(C)=C/CC1 [ZER, zerumbone] | – | not scratch closure | almost complete inhibition | 150 ± 0.4 µg/mL (≈ 687 µM) | reduced the intensity of network structures and caused the formation of incomplete and broken tubules | 89% | inhibited expression | inhibited expression | inhibited expression | inhibited expression | increasing expression | increasing expression | 6.2 ± 0.7 µg/mL (≈ 28.4 µM) | vascular regression | > 50 µg/mL | 62.0 ± 1.3 µg/mL (≈ 284 µM) | downregulation | downregulation | downregulation
